The source made the active and inactive calls. The rule behind the calls is not given here.
How the values were obtained:
[1] = test system: RAW264.7; experiment: Antiinflammatory activity in mouse RAW264.7 cells assessed as inhibition of LPS-induced nitric oxide release at 10 uM treated 2 hrs before LPS challenge measured after 48 hrs by Griess assay relative to control; assay type: functional
[2] = Cytotoxicity against mouse RAW264.7 cells assessed as cell viability at 5 uM after 48 hrs by MTT assay relative to control; assay type: cell-based; conditions: read-out: Activity
Procedure, shortened: (§1)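 MTT assay. RAW264.7 cells at 4 × 10^3 cells/well, cultured 16 h, then exposed to compounds diluted in DMEM for 48 h. MTT (0.5 mg/mL) added for 4 h, formazan dissolved in DMSO, OD570 read. Viability = compound OD570/blank OD570 × 100%, with the medium-only blank set as 100%. Three independent experiments.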

[3] = target: T1, Peroxisome proliferator-activated receptor gamma (Mus musculus) (UniProt P37238); experiment: Inhibition of PPARgamma in mouse RAW264.7 cells assessed as inhibition of LPS-induced p38 MAPK phosphorylation at 10 uM after 4 hrs by Western blot analysis in presence of PPARgamma antagonist GW9662; assay type: cell-based
T1 sequence (whole entry): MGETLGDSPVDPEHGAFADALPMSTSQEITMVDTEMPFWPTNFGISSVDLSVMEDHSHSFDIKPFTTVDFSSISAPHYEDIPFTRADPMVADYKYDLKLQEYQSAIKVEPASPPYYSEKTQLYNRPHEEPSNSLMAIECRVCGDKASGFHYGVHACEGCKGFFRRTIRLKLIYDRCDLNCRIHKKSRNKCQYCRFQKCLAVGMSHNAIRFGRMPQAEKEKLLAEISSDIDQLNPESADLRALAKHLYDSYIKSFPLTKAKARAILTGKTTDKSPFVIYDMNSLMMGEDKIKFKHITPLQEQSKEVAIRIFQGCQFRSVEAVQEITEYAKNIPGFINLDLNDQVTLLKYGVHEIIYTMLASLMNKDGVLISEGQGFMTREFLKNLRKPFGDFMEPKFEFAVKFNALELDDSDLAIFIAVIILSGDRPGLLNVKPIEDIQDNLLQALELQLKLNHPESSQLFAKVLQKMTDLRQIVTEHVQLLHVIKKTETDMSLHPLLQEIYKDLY
Procedure, shortened: (§2)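 RAW264.7 cells at 2 × 10^6 per well, cultured 18 h, then given fresh medium with compounds plus 500 ng/mL LPS for 4 h, with GW9662 at 5 where included. Lysates clarified at 14,000 × g, protein by BCA, equal loads on SDS-PAGE. Blots blocked in 5% milk/TBST, primary antibodies 1:1000 overnight, secondary 1:1000 90 min, ECL detection. Means ± SD (n = 3).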

[4] = target: T1, Peroxisome proliferator-activated receptor gamma (Mus musculus); experiment: Inhibition of PPARgamma in mouse RAW264.7 cells assessed as inhibition of LPS-induced ERK1/2 phosphorylation at 10 uM after 4 hrs by Western blot analysis in presence of PPARgamma antagonist GW9662; assay type: cell-based; procedure, shortened: as §2
[5] = target: T1, Peroxisome proliferator-activated receptor gamma (Mus musculus); experiment: Inhibition of PPARgamma in mouse RAW264.7 cells assessed as inhibition of LPS-induced JNK phosphorylation at 10 uM after 4 hrs by Western blot analysis in presence of PPARgamma antagonist GW9662; assay type: cell-based; procedure, shortened: as §2
[6] = target: T1, Peroxisome proliferator-activated receptor gamma (Mus musculus); experiment: Inhibition of PPARgamma in mouse RAW264.7 cells assessed as inhibition of LPS-induced IkappaBalpha phosphorylation at 10 uM after 4 hrs by Western blot analysis in presence of PPARgamma antagonist GW9662; assay type: cell-based; procedure, shortened: as §2
[7] = target: T1, Peroxisome proliferator-activated receptor gamma (Mus musculus); experiment: Inhibition of PPARgamma in mouse RAW264.7 cells assessed as inhibition of LPS-induced NF-kappaB 65 phosphorylation at 10 uM after 4 hrs by Western blot analysis in presence of PPARgamma antagonist GW9662; assay type: cell-based; procedure, shortened: as §2
[8] = target: T1, Peroxisome proliferator-activated receptor gamma (Mus musculus); experiment: Inhibition of PPARgamma in mouse RAW264.7 cells assessed as inhibition of LPS-induced p38 MAPK phosphorylation at 10 uM after 4 hrs by Western blot analysis; assay type: cell-based; procedure, shortened: as §2
[9] = target: T1, Peroxisome proliferator-activated receptor gamma (Mus musculus); experiment: Inhibition of PPARgamma in mouse RAW264.7 cells assessed as inhibition of LPS-induced ERK1/2 phosphorylation at 10 uM after 4 hrs by Western blot analysis; assay type: cell-based; procedure, shortened: as §2
[10] = target: T1, Peroxisome proliferator-activated receptor gamma (Mus musculus); experiment: Inhibition of PPARgamma in mouse RAW264.7 cells assessed as inhibition of LPS-induced JNK phosphorylation at 10 uM after 4 hrs by Western blot analysis; assay type: cell-based; procedure, shortened: as §2
[11] = target: T1, Peroxisome proliferator-activated receptor gamma (Mus musculus); experiment: Inhibition of PPARgamma in mouse RAW264.7 cells assessed as inhibition of LPS-induced IkappaBalpha phosphorylation at 10 uM after 4 hrs by Western blot analysis; assay type: cell-based; procedure, shortened: as §2
[12] = target: T1, Peroxisome proliferator-activated receptor gamma (Mus musculus); experiment: Inhibition of PPARgamma in mouse RAW264.7 cells assessed as inhibition of LPS-induced NF-kappaB 65 phosphorylation at 10 uM after 4 hrs by Western blot analysis; assay type: cell-based; procedure, shortened: as §2
[13] = test system: RAW264.7; experiment: Antiinflammatory activity in mouse RAW264.7 cells assessed as inhibition of LPS-induced IL-6 release at 10 uM treated 2 hrs before LPS challenge measured by ELISA; assay type: functional, cell-based; conditions: TDE = time-dependent effect
[14] = test system: RAW264.7; experiment: Antiinflammatory activity in mouse RAW264.7 cells assessed as inhibition of LPS-induced TNF-alpha release at 10 uM treated 2 hrs before LPS challenge measured by ELISA; assay type: functional, cell-based; conditions: TDE = time-dependent effect
[15] = test system: RAW264.7; experiment: Antiinflammatory activity in mouse RAW264.7 cells assessed as inhibition of LPS-induced IL-6 release at 10 uM treated 2 hrs before LPS challenge measured after 24 hrs by ELISA (reference value: 45.1 +/- 5.6 pg/ml); assay type: functional
[16] = test system: RAW264.7; experiment: Antiinflammatory activity in mouse RAW264.7 cells assessed as inhibition of LPS-induced IL-6 release at 10 uM treated 2 hrs before LPS challenge measured after 12 hrs by ELISA (reference value: 13.9 +/- 2.6 pg/ml); assay type: functional
[17] = test system: RAW264.7; experiment: Antiinflammatory activity in mouse RAW264.7 cells assessed as inhibition of LPS-induced IL-6 release at 10 uM treated 2 hrs before LPS challenge measured after 6 hrs by ELISA (reference value: 7.2 +/- 0.9 pg/ml); assay type: functional
[18] = test system: RAW264.7; experiment: Antiinflammatory activity in mouse RAW264.7 cells assessed as inhibition of LPS-induced TNF-alpha release at 10 uM treated 2 hrs before LPS challenge measured after 24 hrs by ELISA (reference value: 38.3 +/- 3.3 pg/ml); assay type: functional
[19] = test system: RAW264.7; experiment: Antiinflammatory activity in mouse RAW264.7 cells assessed as inhibition of LPS-induced TNF-alpha release at 10 uM treated 2 hrs before LPS challenge measured after 12 hrs by ELISA (reference value: 11.8 +/- 1.2 pg/ml); assay type: functional
[20] = test system: RAW264.7; experiment: Antiinflammatory activity in mouse RAW264.7 cells assessed as inhibition of LPS-induced TNF-alpha release at 10 uM treated 2 hrs before LPS challenge measured after 6 hrs by ELISA (reference value: 5.9 +/- 0.5 pg/ml); assay type: functional
[21] = Cytotoxicity against mouse RAW264.7 cells assessed as cell viability at 10 uM after 48 hrs by MTT assay relative to control; assay type: cell-based; conditions: read-out: Activity; procedure, shortened: as §1

## COc1cc(/C=C2\OC(=O)C(Cl)=C2Cl)ccc1OCc1ccccn1
[1]
  inhibition at 10 µM: 36.4%

## CCOc1cc(/C=C2\OC(=O)C(Br)=C2Br)ccc1OCc1ccccn1
[1]
  inhibition at 10 µM: 42.2%

## COc1cc(/C=C2\OC(=O)C(Br)=C2Br)ccc1OCc1nc(C)c(C)nc1C
[1]
  inhibition at 10 µM: 37.2%

## CCc1ccc(CCOc2ccc(/C=C3\OC(=O)C(Br)=C3Br)cc2)nc1
[1]
  inhibition at 10 µM: 43.6%

## O=C1O/C(=C\c2ccc(OCc3ccccn3)cc2)C(Br)=C1Br
[1]
  inhibition at 10 µM: 29.2%

## Cc1nc(C)c(COc2ccc(/C=C3\OC(=O)C(Br)=C3Br)cc2)nc1C
[1]
  inhibition at 10 µM: 30.1%

## O=C1O/C(=C\c2ccc(OCCc3ccccn3)cc2)C(Cl)=C1Cl
[1]
  inhibition at 10 µM: 20.2%

## CCOc1cc(/C=C2\OC(=O)C(Cl)=C2Cl)ccc1OCc1ccccn1
[1]
  inhibition at 10 µM: 36.8%

## COc1cc(/C=C2\OC(=O)C(Br)=C2Br)ccc1OCc1ccccn1
[1]
  inhibition at 10 µM: 33.9%

## CCc1ccc(CCOc2ccc(/C=C3\OC(=O)C(Cl)=C3Cl)cc2)nc1
[1]
  inhibition at 10 µM: 40.8%

## COc1cc(/C=C2\SC(=O)NC2=O)ccc1OCc1nc(C)c(C)nc1C
[1]
  inhibition at 10 µM: 24.9%

## O=C(Nc1ccccc1)c1cc([N+](=O)[O-])ccc1Cl
[2]
  viability at 48 h, 5 µM: 101%

## O=C1O/C(=C\c2ccc(OCCc3ccccn3)cc2)C(Br)=C1Br
[1]
  inhibition at 10 µM: 38%

## CCc1ccc(CCOc2ccc(/C=C3\OC(=O)C(Br)=C3Br)cc2OC)nc1
[3]
  inhibition: inactive
[4]
  inhibition: inactive
[5]
  inhibition: inactive
[6]
  inhibition: inactive
[7]
  inhibition: inactive
[8]
  inhibition: Active
[9]
  inhibition: Active
[10]
  inhibition: Active
[11]
  inhibition: Active
[12]
  inhibition: Active
[13]
  inhibition: tde
[14]
  inhibition: tde
[15]
  Activity: 6360 pg/mL
[16]
  Activity: 2528.4 pg/mL
[17]
  Activity: 1705.9 pg/mL
[18]
  Activity: 1110.5 pg/mL
[19]
  Activity: 575.6 pg/mL
[20]
  Activity: 347.1 pg/mL
[21]
  viability at 48 h, 10 µM: 98.1%
[1]
  inhibition at 10 µM: 75.8%

## CCOc1cc(/C=C2\OC(=O)C(Br)=C2Br)ccc1OCCc1ccc(CC)cn1
[3]
  inhibition: inactive
[4]
  inhibition: inactive
[5]
  inhibition: inactive
[6]
  inhibition: inactive
[7]
  inhibition: inactive
[8]
  inhibition: Active
[9]
  inhibition: Active
[10]
  inhibition: Active
[11]
  inhibition: Active
[12]
  inhibition: Active
[13]
  inhibition: tde
[14]
  inhibition: tde
[15]
  Activity: 2360.2 pg/mL
[16]
  Activity: 902.2 pg/mL
[17]
  Activity: 598.1 pg/mL
[18]
  Activity: 1044.2 pg/mL
[19]
  Activity: 519.8 pg/mL
[20]
  Activity: 323.8 pg/mL
[21]
  viability at 48 h, 10 µM: 93.1%
[1]
  inhibition at 10 µM: 80.1%

## CCOc1cc(/C=C2\OC(=O)C(Cl)=C2Cl)ccc1OCCc1ccccn1
[1]
  inhibition at 10 µM: 50.4%

## CN(CCOc1ccc(CC2SC(=O)NC2=O)cc1)c1ccccn1 (stereo unspecified) [ROSIGLITAZONE]
[13]
  inhibition: tde
[14]
  inhibition: tde
[15]
  Activity: 8388.6 pg/mL
[16]
  Activity: 3477.9 pg/mL
[17]
  Activity: 2783.9 pg/mL
[18]
  Activity: 1293.8 pg/mL
[19]
  Activity: 631.3 pg/mL
[20]
  Activity: 416.9 pg/mL
[21]
  viability at 48 h, 10 µM: 99.7%
[1]
  inhibition at 10 µM: 16.7%

## Cc1nc(C)c(COc2cccc(/C=C3\SC(=O)NC3=O)c2)nc1C
[1]
  inhibition at 10 µM: 23.5%

## Cc1nc(C)c(COc2ccc(/C=C3\SC(=O)NC3=O)cc2)nc1C
[1]
  inhibition at 10 µM: 19.3%

## CCOc1cc(/C=C2\OC(=O)C(Br)=C2Br)ccc1OCCc1ccccn1
[1]
  inhibition at 10 µM: 62.9%

## CCOc1cc(/C=C2\SC(=O)NC2=O)ccc1OCc1nc(C)c(C)nc1C
[1]
  inhibition at 10 µM: 30.7%

## COc1cc(/C=C2\OC(=O)C(Cl)=C2Cl)ccc1OCCc1ccccn1
[1]
  inhibition at 10 µM: 38.9%

## COc1ccc2c(c1)c(CC(=O)O)c(C)n2C(=O)c1ccc(Cl)cc1 [INDOMETHACIN]
[13]
  inhibition: tde
[14]
  inhibition: tde
[15]
  Activity: 7645.9 pg/mL
[16]
  Activity: 2989.6 pg/mL
[17]
  Activity: 2313.5 pg/mL
[18]
  Activity: 1242 pg/mL
[19]
  Activity: 612.6 pg/mL
[20]
  Activity: 366.5 pg/mL
[21]
  viability at 48 h, 10 µM: 101%
[1]
  inhibition at 10 µM: 31.3%

## COc1cc(/C=C2\OC(=O)C(Br)=C2Br)ccc1OCCc1ccccn1
[1]
  inhibition at 10 µM: 54.7%

## O=C1O/C(=C\c2ccc(OCc3ccccn3)cc2)C(Cl)=C1Cl
[1]
  inhibition at 10 µM: 16.3%
